Activity calls are given as the source filed them.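 The calls were made as follows, unless noted: active = inhibition above 20% together with a positive visual image hit; inconclusive = visual image hit but inhibition not above 20%; inactive = no visual image hit.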
What was measured:
[1] = inhibitors of TNFa-induced NFkB p65 translocation, primary screen, imaging, HUVEC, MLSMR starter and 10KST1 sets (AID 438); details: HUVEC TNFa-induced p65 nuclear translocation; cell count: measured here: nuclei count (cytotoxicity indicator), at 2.08 µM; inhibition: at 2 µM, stronger effect = higher value, 0% TNFa-plus-vehicle, 100% no-TNFa wells;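 also: compound added about 3h40 before a 20 min TNFalpha stimulation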;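 as to inhibition: signal is the nuclear over cytoplasmic p65 intensity ratio per well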
[2] = reduction of polyQ htt aggregates in cells – imaging, exon1htt(103Q)mCFP cells, high-content imaging, primary screen (AID 483;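 active = visual image review flags a hit and inhibition of aggregation exceeds 20%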;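 also: compound exposure lasted 3 days before fixation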;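 as to nuclei count: percent of the per-plate median nuclei count of sample wells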); details: exon1htt(103Q)mCFP cell line, aggregate imaging, at 2 µM; inhibition of aggregation: stronger effect = higher value; nuclei count: measured here: cell count, toxicity
[3] = endothelial E-selectin expression blockers – imaging, HUVEC, immunofluorescence, MLSMR starter and 10KST1 sets, primary screen (AID 487;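 active = visually confirmed hit in the image check and inhibition above 20%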;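 as to inhibition: signal is fraction of cell area covered by stained E-selectin grains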;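 as to nuclei count: 100% = median nuclei count of all wells on the same plate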); details: HUVEC TNFalpha-induced E-selectin immunofluorescence imaging, at 2 µM; inhibition: stronger effect = higher value; nuclei count: measured here: cell number, toxicity
[4] = target: Voltage-gated potassium channel subunit beta-2 (Rattus norvegicus) (UniProt P62483); assay: inhibitors of rat Kvbeta2 reductase activity – biochemical, NADPH fluorescence, primary screen (AID 622;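 active = fluorescence slope higher than the sample average by over 3 SD, cut at about -0.22 in these data, passing the limit was not always enough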;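 also: slope of raw intensity against log time taken from 70 to 1610 s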); details: recombinant KvBeta, 4-cyanobenzaldehyde reduction, at 10 µM, stronger effect = higher value
Chain of Voltage-gated potassium channel subunit beta-2 (Rattus norvegicus) (P62483 whole entry, looked up): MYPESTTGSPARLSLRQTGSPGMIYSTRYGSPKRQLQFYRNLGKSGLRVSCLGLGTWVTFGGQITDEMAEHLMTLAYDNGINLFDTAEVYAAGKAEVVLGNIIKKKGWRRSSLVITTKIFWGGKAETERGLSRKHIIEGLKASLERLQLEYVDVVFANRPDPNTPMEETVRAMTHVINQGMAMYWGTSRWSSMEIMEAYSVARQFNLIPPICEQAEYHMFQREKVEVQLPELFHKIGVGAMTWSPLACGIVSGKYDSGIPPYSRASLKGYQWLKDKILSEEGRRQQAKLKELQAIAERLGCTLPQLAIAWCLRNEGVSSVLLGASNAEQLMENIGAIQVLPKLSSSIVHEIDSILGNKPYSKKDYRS

[5] = target: Voltage-gated potassium channel subunit beta-2 (Rattus norvegicus) (UniProt P62483); assay: enhancers of rat Kvbeta2 NADPH turnover – biochemical, NADPH fluorescence, primary screen (AID 623;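 active = NADPH fluorescence slope more negative than the mean of all samples by about 3 SD, 99.7% confidence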;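 also: fluorescence intensity change per second fitted from 20 to 320 s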); details: Recombinant KvBeta, NADPH fluorescence decrease slope, 10 min; at 10 µM; stronger effect = lower value
[6] = target: Alpha-2C adrenergic receptor (Homo sapiens) (UniProt P18825); assay: compounds altering alpha2C-coupled GIRK flux – cell-based, HEK293 alpha2C/GIRK1/2, thallium flux, primary screen (AID 624;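 active = fluorescence slope after compound addition differing from the mean of all screened samples at 99.7% confidence, in either direction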;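 also: slope of fluorescence ratio to pre-addition baseline per second over 15 to 24 s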); details: thallium flux BTC fluorescence, at 10 µM, actives lie on both sides
Chain of Alpha-2C adrenergic receptor (Homo sapiens) (P18825 whole entry, looked up): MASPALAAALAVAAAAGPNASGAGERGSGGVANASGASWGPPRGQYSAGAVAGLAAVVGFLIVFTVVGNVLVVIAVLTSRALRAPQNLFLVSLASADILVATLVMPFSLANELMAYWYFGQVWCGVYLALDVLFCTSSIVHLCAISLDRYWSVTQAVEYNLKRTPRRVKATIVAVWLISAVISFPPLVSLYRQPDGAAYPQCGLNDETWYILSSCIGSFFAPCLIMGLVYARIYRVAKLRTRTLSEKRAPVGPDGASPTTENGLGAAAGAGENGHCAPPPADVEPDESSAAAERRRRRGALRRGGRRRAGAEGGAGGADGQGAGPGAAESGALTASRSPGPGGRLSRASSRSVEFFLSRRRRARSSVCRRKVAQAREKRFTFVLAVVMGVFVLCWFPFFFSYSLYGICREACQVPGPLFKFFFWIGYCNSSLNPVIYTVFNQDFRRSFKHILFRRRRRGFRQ

[7] = inhibitors of larval lipid processing in zebrafish, primary screen, whole organism, PED6 fluorescence, gall bladder and intestine (AID 686;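 active = a full or partial loss of lipid-probe fluorescence in the fish gall bladder, intestine or both, judged by eye; inactive = no fluorescence loss, or compound toxic to the fish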;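 also: larvae 5 to 7 days old with five fish per well; signal comes from phospholipase A2 cleavage of quenched PED6 carried via bile; overnight exposure to compound and PED6 before scoring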); details: Zebrafish larvae PED6 lipid processing, fluorescence scoring; screened at 20 µM (by protocol)
Summary of the method: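 System: live zebrafish larvae aged 5-7 days, whole organism; measure: graded gall bladder and intestinal fluorescence inhibition per well; incubation: overnight exposure; reagent: ingested quenched lipid PED6 at 100 nM; signal: By-eye fluorescence microscopy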

[8] = blockers of RIG-like receptor reporter activation – cell-based, Sendai virus stimulus, luciferase, 10K MLSCN set, TLR/RLR signaling modifier project, primary screen (AID 602276;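 active = inhibition at or above 50% at 10 µM; inactive = inhibition below 50%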;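 also: firefly luciferase from ISG56 promoter only with Renilla not read in this screen; 0% = Sendai virus plus DMSO and 100% = medium plus DMSO without virus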); details: HEK293 RL24 IRF3 luciferase reporter, at 10 µM, stronger effect = higher value
[9] = TLR3 IRF3 reporter activation blockers – cell-based, poly I:C stimulus, luciferase, 10K MLSCN set, primary screen (AID 602277;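 active = inhibition of the reporter signal at or above 50%; inactive = inhibition below 50%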); details: HEK293-TLR3 RL24 IRF3 luciferase reporter, at 10 µM, stronger effect = higher value

Structure (SMILES) | cell count [1] | inhibition [1] | inhibition of aggregation [2] | nuclei count [2] | inhibition [3] | nuclei count [3] | fluorescence slope [4] | NADPH fluorescence slope [5] | slope [6] | outcome [7] | inhibition [8] | inhibition [9]
CNC(=O)CSc1nc2c(c(=O)n(C)c(=O)n2C)n1Cc1ccc(C)cc1 | 346 | 4% (inactive) | 15.9% (inactive) | 80.4% | -12.3% (inactive) | 88.8% | -0.37 (inactive) | -5.6e-05 (inactive) | 0.00619 (inactive) | inactive | 6.2% (inactive) | 24.5% (inactive)
Cc1[nH]nc(-c2ccc(O)c(C)c2O)c1-c1cnn(-c2ccccc2)c1 | 345 | 1.5% (inactive) | 10.3% (inactive) | 111% | 45.5% (inactive) | 97.8% | -0.438 (inactive) | -2.4e-05 (inactive) | 0.00436 (inactive) | inactive | 11.4% (inactive) | 5.23% (inactive)
CCOC(=O)c1c(N)c(C#N)nn1-c1ccccc1C(=O)OC | 516 | -3.6% (inactive) | 30.5% (inactive) | 81% | -41.6% (inactive) | 101% | -0.364 (inactive) | -4.6e-05 (inactive) | 0.00521 (inactive) | inactive | 9.81% (inactive) | 20.2% (inactive)
O=C1C2CCCN2C(c2ccccc2)N1c1ccc(Cl)cc1 (centres undefined) | 374 | 5.5% (inactive) | -14.7% (inactive) | 99.5% | -25.3% (inactive) | 114% | -0.424 (inactive) | -6.3e-05 (inactive) | 0.00548 (inactive) | inactive | 31.4% (inactive) | -130% (inactive)
Cc1nonc1NC(=O)c1ccccc1Br | 620 | 9.6% (inactive) | 28.1% (inactive) | 96.4% | 52.4% (inactive) | 60% | -0.346 (inactive) | -5.8e-05 (inactive) | 0.00524 (inactive) | inactive | 12% (inactive) | 22.4% (inactive)
COCCNC(=S)c1ccc(OC)cc1 | 318 | 4.7% (inactive) | 1.2% (inactive) | 121% | -41.9% (inactive) | 123% | -0.362 (inactive) | -7.4e-05 (inactive) | 0.00489 (inactive) | inactive | 4.72% (inactive) | 4.95% (inactive)
CCOC(=O)c1oc2cc(OCC(N)=O)ccc2c(=O)c1-c1ccc(OC)c(OC)c1 | 411 | 8.1% (inactive) | -10.4% (inactive) | 106% | -114% (inactive) | 102% | -0.445 (inactive) | -0.000137 (inactive) | 0.0045 (inactive) | inactive | 19.4% (inactive) | 22.5% (inactive)
COc1cc2c(cc1OC)C(/C(C#N)=N\O)=NC(C)(C)C2 | 635 | -39.6% (inactive) | 2.8% (inactive) | 107% | 33% (inactive) | 96.2% | -0.432 (inactive) | -2e-05 (inactive) | 0.0058 (inactive) | inactive | 13.5% (inactive) | 13.6% (inactive)
CCOC(=O)c1cnc(-n2nc(C)cc2C)nc1N1CC(C)OC(C)C1 (centres undefined) | 654 | -15.5% (inactive) | 29.7% (inactive) | 69.8% | -1.6% (inactive) | 96.9% | -0.411 (inactive) | -3.9e-05 (inactive) | 0.00483 (inactive) | inactive | -6.36% (inactive) | 6.34% (inactive)
CN(C)c1ccc(NC(=O)Nc2cccc(Cl)c2)cc1 | 387 | 2.3% (inactive) | 1.1% (inactive) | 106% | -10% (inactive) | 109% | -0.436 (inactive) | -3.6e-05 (inactive) | 0.00643 (inactive) | inactive | -43.6% (inactive) | -104% (inactive)
COCCCn1c(=N)c(C(=O)NCC2CCCO2)cc2c(=O)n3cccc(C)c3nc21 (centres undefined) | 587 | -8.8% (inactive) | -3.1% (inactive) | 78.6% | 28.1% (inactive) | 67.6% | -0.0296 (active) | -1.3e-05 (inactive) | 0.00471 (inactive) | inactive | 11.6% (inactive) | 21% (inactive)
COCCNC(=O)C(c1ccc(C)o1)N(C(=O)c1snc(C(N)=O)c1N)c1ccc(C)cc1 (centres undefined) | 498 | -3.6% (inactive) | 19.7% (inactive) | 94% | 73.6% (inactive) | 65.5% | -0.378 (inactive) | -5.3e-05 (inactive) | 0.00521 (inactive) | inactive | 12.5% (inactive) | 7.41% (inactive)
CCOC(=O)Cc1csc(NC(=O)c2cccc(OC)c2)n1 | 395 | 5.8% (inactive) | -28.7% (inactive) | 97% | -15.2% (inactive) | 113% | -0.459 (inactive) | -3.2e-05 (inactive) | 0.00478 (inactive) | inactive | 4.13% (inactive) | -6.24% (inactive)
Cc1nnc(SCCCn2c(N3CCCCC3)nc3c2c(=O)[nH]c(=O)n3C)s1 | 382 | -2.4% (inactive) | -17.5% (inactive) | 109% | -64.9% (inactive) | 93.7% | -0.458 (inactive) | -1.1e-05 (inactive) | 0.00412 (inactive) | inactive | 8.32% (inactive) | 17.6% (inactive)
O=C(NCCCN1CCCC1=O)c1cccnc1 | 364 | 2.5% (inactive) | -3.8% (inactive) | 108% | 35.2% (inactive) | 100% | -0.432 (inactive) | -4.3e-06 (inactive) | 0.00372 (inactive) | inactive | -11.4% (inactive) | -7.12% (inactive)
CCOC(=O)CSc1nc2sc(C)c(C)c2c(=O)[nH]1 | 419 | 1.6% (inactive) | -20% (inactive) | 104% | -75.6% (inactive) | 102% | -0.38 (inactive) | -5e-06 (inactive) | 0.00685 (inactive) | inactive | 8.58% (inactive) | 9.53% (inactive)
Cc1nc2ccccc2c(=O)n1NC(=O)Nc1ccccc1 | 592 | 0% (inactive) | 17.7% (inactive) | 83.8% | -41.3% (inactive) | 97.5% | -0.359 (inactive) | -2.7e-05 (inactive) | 0.00703 (inactive) | inactive | 12.6% (inactive) | -4.39% (inactive)
CC1CC(C)CN(c2nc3c(c(=O)[nH]c(=O)n3C)n2CCCSc2nc3ccccc3s2)C1 (centres undefined) | 383 | -4.3% (inactive) | 33.6% (inactive) | 97.2% | -83.6% (inactive) | 107% | -0.445 (inactive) | -5e-05 (inactive) | 0.00577 (inactive) | inactive | 10.4% (inactive) | 11.5% (inactive)
Cc1nnc(SCC(=O)NCc2ccc3c(c2)OCO3)s1 | 418 | 3.1% (inactive) | -12% (inactive) | 101% | -57% (inactive) | 106% | -0.468 (inactive) | -4.3e-05 (inactive) | 0.00565 (inactive) | inactive | 5.5% (inactive) | 11.6% (inactive)
Cc1ccc(C)c(-n2nnnc2SCC(=O)NCCC2=CCCCC2)c1 | 409 | -6.6% (inactive) | 28.8% (inactive) | 99.5% | -16.3% (inactive) | 106% | -0.468 (inactive) | -5.4e-05 (inactive) | 0.00361 (inactive) | inactive | 17.6% (inactive) | 14.8% (inactive)
CC(=O)Nc1ccccc1OCC(=O)c1cc(C)n(Cc2cccs2)c1C | 425 | -2% (inactive) | -13.7% (inactive) | 45.4% | -54.1% (inactive) | 107% | -0.475 (inactive) | -4.2e-05 (inactive) | 0.00662 (inactive) | inactive; toxic | 49.5% (inactive) | -26.5% (inactive)
Cc1ccc(C)c(CSc2nnc(CCN)o2)c1 | 431 | -14.5% (inactive) | 2.5% (inactive) | 65.3% | -41.1% (inactive) | 103% | -0.462 (inactive) | -9.3e-06 (inactive) | 0.00535 (inactive) | inactive | 6.22% (inactive) | 10.2% (inactive)
CCCCCCn1c(CN2CCCC(C)C2)nc2c1c(=O)n(C)c(=O)n2C (centres undefined) | 302 | -3.8% (inactive) | -10.6% (inactive) | 104% | -46.9% (inactive) | 114% | -0.396 (inactive) | -4.7e-05 (inactive) | 0.00516 (inactive) | inactive | 17.5% (inactive) | 9.02% (inactive)
O=C(NCc1cccnc1)c1cccc(C(F)(F)F)c1 | 355 | 5.2% (inactive) | 1.3% (inactive) | 111% | 4.9% (inactive) | 103% | -0.452 (inactive) | -2.9e-05 (inactive) | 0.00523 (inactive) | inactive | 11.3% (inactive) | 20.1% (inactive)
CCCCCCn1c(CN2CCN(Cc3ccccc3)CC2)nc2c1c(=O)n(C)c(=O)n2C | 255 | -15.1% (inactive) | 9.8% (inactive) | 84.1% | 24.2% (inactive) | 64% | -0.43 (inactive) | -5.6e-05 (inactive) | 0.00491 (inactive) | inactive | 23% (inactive) | 17.3% (inactive)
Cn1nc(C(C)(C)C)cc1C(=O)NCc1ccc(N2CCCC2=O)cc1 | 651 | -10.6% (inactive) | -12.4% (inactive) | 70.7% | -11.3% (inactive) | 107% | -0.456 (inactive) | -9.7e-05 (inactive) | 0.00425 (inactive) | inactive; toxic | 9.24% (inactive) | -37.1% (inactive)
COc1ccc(NC(=O)Cn2nnc(-c3ccccc3F)n2)cc1Cl | 602 | -9.3% (inactive) | -0.1% (inactive) | 92.6% | -59.1% (inactive) | 107% | -0.382 (inactive) | 1.8e-05 (inactive) | 0.00543 (inactive) | inactive | 7.23% (inactive) | 38.7% (inactive)
